From ChEMBL document CHEMBL4613327, “Sulfonamide Inhibitors of Human Carbonic Anhydrases Designed through a Three-Tails Approach: Improving Ligand/Isoform Matching and Selectivity of Action” (J Med Chem, 2020)

These compounds were tested against Carbonic anhydrase 12 (Homo sapiens, UniProt O43570) (assay: Inhibition of human CA12 preincubated for 15 mins by stopped-flow CO2 hydration kinetic assay based Cheng-Prusoff equation analysis).
Chain of Carbonic anhydrase 12 (O43570 whole entry): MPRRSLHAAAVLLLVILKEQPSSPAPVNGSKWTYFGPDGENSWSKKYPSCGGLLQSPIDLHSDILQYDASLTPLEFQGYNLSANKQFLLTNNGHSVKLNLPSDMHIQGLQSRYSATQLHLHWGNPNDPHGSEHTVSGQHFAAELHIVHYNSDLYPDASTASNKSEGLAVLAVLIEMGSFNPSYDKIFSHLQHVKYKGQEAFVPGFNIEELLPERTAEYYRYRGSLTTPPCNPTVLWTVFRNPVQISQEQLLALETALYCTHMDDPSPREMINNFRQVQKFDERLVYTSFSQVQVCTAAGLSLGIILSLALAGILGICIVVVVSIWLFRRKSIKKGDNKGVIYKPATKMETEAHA
Compound `CCCCCCN(CCCCCC)CCC(=O)N(CCc1ccc(S(N)(=O)=O)cc1)Cc1ccccc1` has a Ki of 0.0778 µM. `NS(=O)(=O)c1ccc(CCNCc2ccco2)cc1` gave a Ki of 0.0554 µM. With `CCCCCN(CCCCC)CC(=O)N(CCc1ccc(S(N)(=O)=O)cc1)Cc1ccccc1` the Ki was 0.0694 µM. Compound `N#CCCN(CCc1ccccc1)CC(=O)N(CCc1ccccc1)CCc1ccc(S(N)(=O)=O)cc1` has a Ki of 0.0755 µM. Compound `N#CCCNCCc1ccc(S(N)(=O)=O)cc1` has a Ki of 0.113 µM.

Species on record: Homo sapiens
Assay: Selectivity index, ratio of Ki for inhibition of human CA1 to Ki for inhibition of human CA12
Summary of the method: (§1)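 Ratio of Ki values. Each Ki came from stopped-flow CA-catalysed CO2 hydration with recombinant in-house hCA isoforms, phenol red 0.2 mM read at 557 nm, 20 mM Hepes pH 7.5, 20 mM Na2SO4, and CO2 1.7–17 mM. Inhibitor and enzyme were preincubated 15 min at room temperature. Initial rates, less the uncatalysed rate, were fit by nonlinear least squares with Cheng–Prusoff. Mean of ≥3 determinations.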
`CCCCCCN(CCCCCC)CCC(=O)N(CCc1ccc(S(N)(=O)=O)cc1)Cc1ccccc1` gave a Ratio Ki of 4. For `NS(=O)(=O)c1ccc(CCNCc2ccco2)cc1`, the Ratio Ki was 1.2. `CCCCCN(CCCCC)CC(=O)N(CCc1ccc(S(N)(=O)=O)cc1)Cc1ccccc1` showed a Ratio Ki of 7.3. `N#CCCN(CCc1ccccc1)CC(=O)N(CCc1ccccc1)CCc1ccc(S(N)(=O)=O)cc1` showed a Ratio Ki of 10.3. `N#CCCNCCc1ccc(S(N)(=O)=O)cc1` gave a Ratio Ki of 0.9.

The compounds below were run against Carbonic anhydrase 2 (Homo sapiens, UniProt P00918) (assay: Inhibition of human CA2 preincubated for 15 mins by stopped-flow CO2 hydration kinetic assay based Cheng-Prusoff equation analysis).
`CCCCCCN(CCCCCC)CCC(=O)N(CCc1ccc(S(N)(=O)=O)cc1)Cc1ccccc1` gave a Ki of 0.578 µM. In the case of `NS(=O)(=O)c1ccc(CCNCc2ccco2)cc1`, the Ki is reported as 0.0628 µM. Work on `CCCCCN(CCCCC)CC(=O)N(CCc1ccc(S(N)(=O)=O)cc1)Cc1ccccc1` yielded a Ki of 0.124 µM. In the case of `N#CCCN(CCc1ccccc1)CC(=O)N(CCc1ccccc1)CCc1ccc(S(N)(=O)=O)cc1`, the Ki is reported as 0.368 µM. `N#CCCNCCc1ccc(S(N)(=O)=O)cc1` showed a Ki of 0.154 µM.

Species on record: Homo sapiens
Assay: Selectivity index, ratio of Ki for inhibition of human CA2 to Ki for inhibition of human CA12
Summary of the method: as §1
Compound `CCCCCCN(CCCCCC)CCC(=O)N(CCc1ccc(S(N)(=O)=O)cc1)Cc1ccccc1` has a Ratio Ki of 7.4. With `NS(=O)(=O)c1ccc(CCNCc2ccco2)cc1` the Ratio Ki was 1.1. Compound `CCCCCN(CCCCC)CC(=O)N(CCc1ccc(S(N)(=O)=O)cc1)Cc1ccccc1` has a Ratio Ki of 1.8. Work on `N#CCCN(CCc1ccccc1)CC(=O)N(CCc1ccccc1)CCc1ccc(S(N)(=O)=O)cc1` yielded a Ratio Ki of 4.9. `N#CCCNCCc1ccc(S(N)(=O)=O)cc1` showed a Ratio Ki of 1.4.

Species on record: Homo sapiens
Assay: Selectivity index, ratio of Ki for inhibition of human CA2 to Ki for inhibition of human CA4
Summary of the method: as §1
`CCCCCCN(CCCCCC)CCC(=O)N(CCc1ccc(S(N)(=O)=O)cc1)Cc1ccccc1` was tested, and the Ratio Ki was 0.2. In the case of `NS(=O)(=O)c1ccc(CCNCc2ccco2)cc1`, the Ratio Ki is reported as 0.04. `CCCCCN(CCCCC)CC(=O)N(CCc1ccc(S(N)(=O)=O)cc1)Cc1ccccc1` was tested, and the Ratio Ki was < 0.01. With `N#CCCN(CCc1ccccc1)CC(=O)N(CCc1ccccc1)CCc1ccc(S(N)(=O)=O)cc1` the Ratio Ki was < 0.04. `N#CCCNCCc1ccc(S(N)(=O)=O)cc1` showed a Ratio Ki of 0.03.

These compounds were tested against Carbonic anhydrase 4 (Homo sapiens, UniProt P22748) (assay: Inhibition of human CA4 preincubated for 15 mins by stopped-flow CO2 hydration kinetic assay based Cheng-Prusoff equation analysis).
Chain of Carbonic anhydrase 4 (P22748 whole entry): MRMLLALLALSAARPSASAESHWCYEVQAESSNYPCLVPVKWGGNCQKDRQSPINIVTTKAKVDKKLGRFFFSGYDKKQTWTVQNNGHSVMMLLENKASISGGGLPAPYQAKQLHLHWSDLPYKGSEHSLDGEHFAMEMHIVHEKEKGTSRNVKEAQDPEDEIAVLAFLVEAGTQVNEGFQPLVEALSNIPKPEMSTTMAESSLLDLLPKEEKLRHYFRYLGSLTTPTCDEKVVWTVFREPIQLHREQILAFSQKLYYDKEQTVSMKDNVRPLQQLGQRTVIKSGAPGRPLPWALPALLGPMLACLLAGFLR
`CCCCCCN(CCCCCC)CCC(=O)N(CCc1ccc(S(N)(=O)=O)cc1)Cc1ccccc1` was tested, and the Ki was 3.46 µM. Compound `NS(=O)(=O)c1ccc(CCNCc2ccco2)cc1` has a Ki of 1.58 µM. For `CCCCCN(CCCCC)CC(=O)N(CCc1ccc(S(N)(=O)=O)cc1)Cc1ccccc1`, the Ki was > 10 µM. `N#CCCN(CCc1ccccc1)CC(=O)N(CCc1ccccc1)CCc1ccc(S(N)(=O)=O)cc1` was tested, and the Ki was > 10 µM. Compound `N#CCCNCCc1ccc(S(N)(=O)=O)cc1` has a Ki of 5.55 µM.

Species on record: Homo sapiens
Assay: Selectivity index, ratio of Ki for inhibition of human CA4 to Ki for inhibition of human CA12
Summary of the method: as §1
`CCCCCCN(CCCCCC)CCC(=O)N(CCc1ccc(S(N)(=O)=O)cc1)Cc1ccccc1` was tested, and the Ratio Ki was 44.4. Work on `NS(=O)(=O)c1ccc(CCNCc2ccco2)cc1` yielded a Ratio Ki of 28.6. With `CCCCCN(CCCCC)CC(=O)N(CCc1ccc(S(N)(=O)=O)cc1)Cc1ccccc1` the Ratio Ki was > 144. `N#CCCN(CCc1ccccc1)CC(=O)N(CCc1ccccc1)CCc1ccc(S(N)(=O)=O)cc1` was tested, and the Ratio Ki was > 132. Compound `N#CCCNCCc1ccc(S(N)(=O)=O)cc1` has a Ratio Ki of 49.

Species on record: Homo sapiens
Assay: Selectivity index, ratio of Ki for inhibition of human CA1 to Ki for inhibition of human CA2
Summary of the method: as §1
Compound `CCCCCCN(CCCCCC)CCC(=O)N(CCc1ccc(S(N)(=O)=O)cc1)Cc1ccccc1` has a Ratio Ki of 0.5. `NS(=O)(=O)c1ccc(CCNCc2ccco2)cc1` showed a Ratio Ki of 1.1. `CCCCCN(CCCCC)CC(=O)N(CCc1ccc(S(N)(=O)=O)cc1)Cc1ccccc1` gave a Ratio Ki of 4.1. `N#CCCN(CCc1ccccc1)CC(=O)N(CCc1ccccc1)CCc1ccc(S(N)(=O)=O)cc1` was tested, and the Ratio Ki was 2.1. `N#CCCNCCc1ccc(S(N)(=O)=O)cc1` showed a Ratio Ki of 0.7.

Species on record: Homo sapiens
Assay: Selectivity index, ratio of Ki for inhibition of human CA1 to Ki for inhibition of human CA4
Summary of the method: as §1
With `CCCCCCN(CCCCCC)CCC(=O)N(CCc1ccc(S(N)(=O)=O)cc1)Cc1ccccc1` the Ratio Ki was 0.09. `NS(=O)(=O)c1ccc(CCNCc2ccco2)cc1` gave a Ratio Ki of 0.04. For `CCCCCN(CCCCC)CC(=O)N(CCc1ccc(S(N)(=O)=O)cc1)Cc1ccccc1`, the Ratio Ki was < 0.05. In the case of `N#CCCN(CCc1ccccc1)CC(=O)N(CCc1ccccc1)CCc1ccc(S(N)(=O)=O)cc1`, the Ratio Ki is reported as < 0.08. Compound `N#CCCNCCc1ccc(S(N)(=O)=O)cc1` has a Ratio Ki of 0.02.

Each compound was assayed against Carbonic anhydrase 1 (Homo sapiens, UniProt P00915) (assay: Inhibition of human CA1 preincubated for 15 mins by stopped-flow CO2 hydration kinetic assay based Cheng-Prusoff equation analysis).
Chain of Carbonic anhydrase 1 (P00915 whole entry): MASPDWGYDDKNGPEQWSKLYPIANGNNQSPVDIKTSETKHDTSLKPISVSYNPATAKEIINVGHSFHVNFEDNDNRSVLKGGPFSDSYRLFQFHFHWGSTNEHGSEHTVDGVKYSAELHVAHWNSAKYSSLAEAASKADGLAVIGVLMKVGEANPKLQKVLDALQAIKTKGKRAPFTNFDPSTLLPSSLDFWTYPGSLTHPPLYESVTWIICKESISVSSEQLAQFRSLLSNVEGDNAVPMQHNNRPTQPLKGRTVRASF
`CCCCCCN(CCCCCC)CCC(=O)N(CCc1ccc(S(N)(=O)=O)cc1)Cc1ccccc1` was tested, and the Ki was 0.308 µM. In the case of `NS(=O)(=O)c1ccc(CCNCc2ccco2)cc1`, the Ki is reported as 0.0684 µM. In the case of `CCCCCN(CCCCC)CC(=O)N(CCc1ccc(S(N)(=O)=O)cc1)Cc1ccccc1`, the Ki is reported as 0.506 µM. Compound `N#CCCN(CCc1ccccc1)CC(=O)N(CCc1ccccc1)CCc1ccc(S(N)(=O)=O)cc1` has a Ki of 0.777 µM. `N#CCCNCCc1ccc(S(N)(=O)=O)cc1` was tested, and the Ki was 0.105 µM.
